Data on five compounds can be found in ChEMBL document CHEMBL2029285, “Structure-based design of novel class II c-Met inhibitors: 1. Identification of pyrazolone-based derivatives” (J Med Chem, 2012).

For data set [1], the target named is Insulin-like growth factor 1 receptor (Homo sapiens) (UniProt P08069). Description: Inhibition of IGF1R.
A short description of data set [2]: Volume of distribution at steady-state in Sprague-Dawley rat at 2 mg/kg, iv. The following applies: in vivo, read-out: Vdss. In kind it is ADME, organism-based. On the set-up: dose 2 mg/kg, route intravenous. In a few lines:
(§1)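 Male Sprague-Dawley rats, 3 animals per study, given 2 mg/kg iv as a solution in DMSO. Clearance, steady-state volume and half-life were derived from plasma pharmacokinetics.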

The test system of data set [3] is Mus musculus. The data set is described as follows: Inhibition of HGF-mediated c-met autophosphorylation in po dosed Balb/c mouse liver compound administered 2 hrs before and measured after 5 mins of HGF stimulation by electrochemiluminescent assay. In kind it is functional. In a few lines:
(§2)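 Balb/c mice were gavaged at 10, 30 or 100 mg/kg. At 2 h postdose, human HGF was injected iv and livers were harvested 5 min later. Phospho-c-Met was quantified by electrochemiluminescent assay and compared with vehicle + HGF. Mean ± SD, n = 3. Terminal plasma concentrations were measured.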

For data set [4], the system named is Mus musculus. The data set is described as follows: Inhibition of HGF-mediated c-met autophosphorylation in Balb/c mouse liver at 10 mg/kg, po administered 2 hrs before and measured after 5 mins of HGF stimulation by electrochemiluminescent assay. In kind it is functional. The essentials:
as §2

A short description of data set [5]: Oral bioavailability in Sprague-Dawley rat at 5 mg/kg. Particulars: in vivo. The format is ADME, organism-based. In a few lines:
(§3)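 Male Sprague-Dawley rats, 3 animals per study, dosed orally at 5 mg/kg as a suspension in 1% Tween 80, 99% OraPlus.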

Data set [6] in a line: AUC in Sprague-Dawley rat at 5 mg/kg, po. The format is ADME, organism-based. On the set-up: dose 5 mg/kg, route oral. The following applies: plasma. In a few lines: as §3
Data set [7] in a line: Elimination half life in Sprague-Dawley rat at 2 mg/kg, iv. In kind it is ADME, organism-based. Also noted: dose 2 mg/kg, route intravenous. The following applies: in vivo, read-out: beta t1/2 (converted). In a few lines: as §1
The target in data set [8] is Vascular endothelial growth factor receptor 2 (Homo sapiens, UniProt P35968). The data set is described as follows: Inhibition of VEGFR2.
The nature of data set [9]: Clearance in Sprague-Dawley rat at 2 mg/kg, iv. The format is ADME, organism-based. On the set-up: dose 2 mg/kg, route intravenous. The following applies: in vivo. In a few lines:
as §1

The target of data set [10] is T1, Hepatocyte growth factor receptor (Homo sapiens, UniProt P08581). The data set is described as follows: Inhibition of recombinant c-met-mediated gastrin phosphorylation by HTRF assay.
In data set [11] the target is T1, Hepatocyte growth factor receptor. Description: Inhibition of HGF-mediated c-met autophosphorylation in serum-starved human PC3 cells after 1 hr by electrochemiluminescent immunoassay. The format is cell-based, PC-3.

The compound `COc1cc2nccc(Oc3ccc(NC(=O)c4c(C)n(C)n(-c5ccccc5)c4=O)cc3F)c2cc1OC` had an INH in data set [1] of 65 nM. Further, the Vd in [2] worked out at 0.242 L/kg. Besides, in data set [3], the ED90 was less than 30 mg/kg and the inhibition entry was “Dose-dependent effect”. The compound further registered an inhibition in vivo at 10 mg/kg in [4] of 85%. Further, in data set [5], the bioavailability stood at 94%. In addition, the area under the curve (AUC) in data set [6] was determined as 258 µM·h. Besides, the half-life in [7] is 4.6 h. In data set [8], this compound had an INH of 6.2 nM. For the same compound, the clearance in data set [9] was 0.583 mL/min/kg.
Regarding `COc1ccc2c(OCc3nnc4ccc(-c5cc(F)c(F)c(F)c5)cn34)ccnc2c1`, the inhibition constant (Ki) in data set [10] turned out to be 4.8 nM.
In [11], `COc1cc2nccc(Oc3ccc(NC(=O)N4CCN(c5ccccc5)C4=O)cc3F)c2cc1OC` showed an IC50 of 53 nM. The Ki in data set [10] turned out to be 1.7 nM.
Turning to `COc1cc2nccc(Oc3ccc(NC(=S)NC(=O)Cc4ccccc4)cc3F)c2cc1OC`, the Ki in data set [8] came out at 103 nM.
In data set [11], `COc1cc2nccc(Oc3ccc(N(C)C(=O)c4c(C)n(C)n(-c5ccccc5)c4=O)cc3F)c2cc1OC` had a concentration for half-maximal inhibition (IC50) of more than 20000 nM. Also, in data set [10], the Ki was more than 20000 nM.
